Experimental data from different studies.
Lines come from different studies, so protocols differ. In brackets after ≈: the same amount, converted by molar mass.
Organism: Enterococcus faecalis

SMILES | test | test system | setting | measurement | result
COc1cccc(-c2nc3ccc(C)cc3[nH]2)c1 | microbial growth, broth dilution | ATCC29212 | – | MIC | 128 µg/mL (≈ 537 µM)
CCn1cc(C(=O)O)c(=O)c2cc(F)c(N3CCNCC3)cc21 | microbial killing, broth dilution | NCTC12697 | – | MBC | 4 µM (≈ 1.28 µg/mL)
Clc1ccc(-c2nc3ccccc3[nH]2)c(Cl)c1 | microbial growth, broth dilution | ATCC29212 | – | MIC | 64 µg/mL (≈ 243 µM)
O=C(O)CN(CCN(CC(=O)O)CC(=O)O)CC(=O)O | microbial killing | OG1RF | – | MBC | 500 µM (≈ 146 µg/mL)
CC1(C)S[C@@H]2[C@H](NC(=O)[C@H](N)c3ccccc3)C(=O)N2[C@H]1C(=O)O | microbial growth, broth dilution | ATCC29212 | – | MIC | 2 µg/mL (≈ 5.72 µM)
CSc1ccc(-c2nc3ccc(C)cc3n2Cc2ccccc2)cc1 | microbial growth, broth dilution | ATCC29212 | – | MIC | 128 µg/mL (≈ 372 µM)
CN[C@H](CC(C)C)C(=O)N[C@H]1C(=O)N[C@@H](CC(N)=O)C(=O)N[C@H]2C(=O)N[C@H]3C(=O)N[C@H](C(=O)N[C@H](C(=O)O)c4cc(O)cc(O)c4-c4cc3ccc4O)[C@H](O)c3ccc(c(Cl)c3)Oc3cc2cc(c3O[C@@H]2O[C@H](CO)[C@@H](O)[C@H](O)[C@H]2O[C@H]2C[C@](C)(N)[C@H](O)[C@H](C)O2)Oc2ccc(cc2Cl)[C@H]1O | microbial killing, broth dilution | NCTC12697 | – | MBC | 16 µM (≈ 23.2 µg/mL)
Cc1ccc(C)n1-c1ccc(-c2nnc(-c3c(Cl)cccc3Cl)[nH]2)cc1 | microbial growth, broth dilution | ATCC14506 | 18 h | MIC | 8 µg/mL (≈ 20.9 µM)
CC1(C)S[C@@H]2[C@H](NC(=O)[C@H](N)c3ccccc3)C(=O)N2[C@H]1C(=O)O | microbial growth, agar dilution | ATCC29212 | 26.93 µM | inhibition | 100%
Cc1cc(C)n(C(=O)c2ccc(-n3c(C)ccc3C)cc2)n1 | microbial growth, broth dilution | ATCC14506 | 18 h | MIC | 125 µg/mL (≈ 426 µM)
c1ccc(CN(CCN(Cc2ccccn2)Cc2ccccn2)Cc2ccccn2)nc1 | microbial killing | OG1RF | – | MBC | > 2000 µM
